Measurements taken from ChEMBL document CHEMBL1155470, “Colloid formation by drugs in simulated intestinal fluid” (J Med Chem, 2010).
One block for each compound: values may come before it. Calls of active or inactive are those of the source. The rule behind the calls is not given here.

What was measured:
Cruzipain [1] = biological target: T1, Cruzipain (Trypanosoma cruzi, UniProt P25779); test: Inhibition of Trypanosoma cruzi cruzaine preincubated for 5 mins before substrate addition by fluorescence assay in presence of 0.01% Triton X-100
T1 sequence (P25779 whole entry): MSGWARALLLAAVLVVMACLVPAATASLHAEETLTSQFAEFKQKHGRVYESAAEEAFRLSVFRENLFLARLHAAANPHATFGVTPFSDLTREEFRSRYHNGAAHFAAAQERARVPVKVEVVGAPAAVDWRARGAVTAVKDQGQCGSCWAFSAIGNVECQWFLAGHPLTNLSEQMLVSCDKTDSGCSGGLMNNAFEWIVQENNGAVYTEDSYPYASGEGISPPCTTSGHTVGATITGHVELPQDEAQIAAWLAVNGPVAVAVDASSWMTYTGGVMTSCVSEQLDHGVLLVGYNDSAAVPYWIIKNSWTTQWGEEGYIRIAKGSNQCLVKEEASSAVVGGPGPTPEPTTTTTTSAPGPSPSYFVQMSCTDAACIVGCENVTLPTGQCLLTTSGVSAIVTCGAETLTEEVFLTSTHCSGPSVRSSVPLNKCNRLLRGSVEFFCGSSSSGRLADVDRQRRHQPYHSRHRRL

[2] = Colloidal aggregation in fed state simulated intestinal fluid assessed as colloid radius at 200 uM by dynamic light scattering assay in presence of 1% DMSO; type: physicochemical; conditions: simulated gi fluid
In short: (§1)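 Concentrated DMSO stocks diluted into filtered FeSSIF: blank FeSSIF plus 15 mM sodium taurocholate and 3.75 mM lecithin, dissolved at 37 °C. Final DMSO 1% unless otherwise noted. Particle size by dynamic light scattering at 826.6 nm, detector at 90°, 100% laser power. Values are averages of three or more independent measurements at room temperature.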

[3] = Colloidal aggregation in fed state simulated intestinal fluid assessed as colloid radius at 10 uM by dynamic light scattering assay in presence of 1% DMSO; conditions: simulated gi fluid
[4] = Colloidal aggregation in fed state simulated intestinal fluid by dynamic light scattering-based beads autocorrelation assay in presence of 1% DMSO; type: physicochemical; conditions: simulated gi fluid
In short: (§2)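 FeSSIF samples examined by DLS (826.6 nm laser, 90° detector, room temperature), comparing autocorrelation curves with blank FeSSIF. The micelle background was checked with 200 nm calibration beads diluted in FeSSIF. Drug samples were made by diluting DMSO stocks into filtered FeSSIF (15 mM taurocholate, 3.75 mM lecithin).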

Cruzipain [5] = biological target: T1, Cruzipain; test: Inhibition of Trypanosoma cruzi cruzaine preincubated for 5 mins before substrate addition by fluorescence assay in absence of Triton X-100
[6] = Colloidal aggregation in fed state simulated intestinal fluid at 450 uM by dynamic light scattering-based beads autocorrelation assay in presence of 1.8% DMSO; type: physicochemical; conditions: simulated gi fluid; in short: as §2
[7] = Colloidal aggregation in fed state simulated intestinal fluid assessed as colloid radius at 450 uM by dynamic light scattering assay in presence of 1% DMSO; type: physicochemical; conditions: simulated gi fluid; in short: as §1
[8] = Colloidal aggregation in fed state simulated intestinal fluid by dynamic light scattering assay in presence of 1.8% DMSO; type: physicochemical; conditions: simulated gi fluid; in short: as §1
[9] = Colloidal aggregation in fed state simulated intestinal fluid assessed as colloid radius at 250 uM by dynamic light scattering assay in presence of 1% DMSO; type: physicochemical; conditions: simulated gi fluid; in short: as §1
[10] = Colloidal aggregation in fed state simulated intestinal fluid by dynamic light scattering assay in presence of 0.5% DMSO; type: physicochemical; conditions: simulated gi fluid; in short: as §1
[11] = Colloidal aggregation in fed state simulated intestinal fluid assessed as colloid radius at 100 uM by dynamic light scattering assay in presence of 1% DMSO; type: physicochemical; conditions: simulated gi fluid; in short: as §1
[12] = Colloidal aggregation in fed state simulated intestinal fluid assessed as percent of drug in fraction after centrifugation by UV-visible spectrophotometry in presence of 3% DMSO; conditions: simulated gi fluid
[13] = Binding affinity to beta-lactamase AmpC at 200 uM after 30 mins by SDS-PAGE
In short: (§3)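 Cosedimentation in FeSSIF, with and without 2 μg AmpC β-lactamase added per sample. Samples centrifuged at 16000g for 30 min at room temperature. Supernatant removed completely; pellets resuspended in DMSO plus 50 mM KPi pH 7.0 and run on SDS-PAGE. Protein detected by silver staining. Drug-only pellets included as background controls.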

[14] = Aggregation-based binding affinity to beta-lactamase AmpC at 200 uM in fed state simulated intestinal fluid after 30 mins by silver staining in presence of 2% DMSO; in short: as §3
[15] = Colloidal aggregation in fed state simulated intestinal fluid assessed as colloid radius at 2.5 uM by dynamic light scattering assay in presence of 1% DMSO; type: physicochemical; conditions: simulated gi fluid; in short: as §1
[16] = Colloidal aggregation in fed state simulated intestinal fluid assessed as colloid radius at 20 uM by dynamic light scattering assay in presence of 1% DMSO; type: physicochemical; conditions: simulated gi fluid; in short: as §1
[17] = Colloidal aggregation in fed state simulated intestinal fluid at 100 uM by transmission electron microscopy in presence of 1% DMSO; type: physicochemical; conditions: simulated gi fluid
In short: (§4)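 Drug DMSO stocks diluted into FeSSIF. Samples adsorbed ~30 s onto glow-discharged formvar/carbon-coated copper grids and negatively stained with 2% ammonium molybdate. Viewed by transmission electron microscopy at 80 kV, standard magnification 25 000, calibrated with catalase crystals and ferritin.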

[18] = Colloidal aggregation in phosphate buffer at 50 uM by transmission electron microscopy in presence of 0.5% DMSO; type: physicochemical
In short: (§5)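 Drug DMSO stocks diluted into 50 mM phosphate buffer. Samples adsorbed ~30 s onto glow-discharged formvar/carbon-coated copper grids and negatively stained with 2% ammonium molybdate. Imaged by transmission electron microscopy at 80 kV, standard magnification 25 000.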

[19] = Colloidal aggregation in fed state simulated intestinal fluid assessed as colloid radius at 5 uM by dynamic light scattering assay in presence of 1% DMSO; type: physicochemical; conditions: simulated gi fluid; in short: as §1
[20] = Colloidal aggregation in fed state simulated intestinal fluid assessed as colloid radius at 20 uM by dynamic light scattering assay in presence of 0.2% DMSO; type: physicochemical; conditions: simulated gi fluid; in short: as §1
[21] = Colloidal aggregation in fed state simulated intestinal fluid by dynamic light scattering assay in presence of 0.2% DMSO; type: physicochemical; conditions: simulated gi fluid; in short: as §1
[22] = Colloidal aggregation in phosphate buffer at 100 uM by transmission electron microscopy in presence of 0.2% DMSO; type: physicochemical; in short: as §5
[23] = Colloidal aggregation in fed state simulated intestinal fluid by dynamic light scattering assay in presence of 0.75% DMSO; type: physicochemical; conditions: simulated gi fluid; in short: as §1
[24] = Colloidal aggregation in fed state simulated intestinal fluid at 200 uM by transmission electron microscopy in presence of 1% DMSO; type: physicochemical; conditions: simulated gi fluid; in short: as §4
[25] = Colloidal aggregation in fed state simulated intestinal fluid assessed as colloid radius at 150 uM by dynamic light scattering assay in presence of 0.75% DMSO; type: physicochemical; conditions: simulated gi fluid; in short: as §1

IC50 (Cruzipain [1]): > 200 µM
Activity [2]: 373.3 nm
Activity [3]: 323.2 nm
Activity [4]: Active
IC50 (Cruzipain [5]): 4 µM
SMILES: Cc1cc(C#N)cc(C)c1Oc1nc(Nc2ccc(C#N)cc2)nc(N)c1Br [ETRAVIRINE]

Activity [22]: Active
Activity [23]: 150 µM
Activity [24]: Active
Activity [4]: Active
Activity [16]: 95.9 nm
Activity [25]: 52.6 nm
SMILES: CN(C)c1ccc2nc3ccc(N(C)C)cc3[s+]c2c1.[Cl-] [METHYLENE BLUE ANHYDROUS]

IC50 (Cruzipain [1]): 128 µM
Activity [16]: 192.2 nm
IC50 (Cruzipain [5]): 33 µM
SMILES: O=C(c1ccc(OCCN2CCCCC2)cc1)c1c(-c2ccc(O)cc2)sc2cc(O)ccc12 [RALOXIFENE]

IC50 (Cruzipain [1]): > 200 µM
Activity [3]: 93 nm
IC50 (Cruzipain [5]): 15 µM
SMILES: CSc1nc2cc(Cl)c(Oc3cccc(Cl)c3Cl)cc2[nH]1 [TRICLABENDAZOLE]

More lines, now with the values behind:

SMILES: CC(C)OC(=O)C(C)(C)Oc1ccc(C(=O)c2ccc(Cl)cc2)cc1 [FENOFIBRATE]
IC50 (Cruzipain [1]): > 500 µM
Activity [6]: Active
Activity [3]: 129 nm
Activity [7]: 113.8 nm
Activity [8]: 450 µM
IC50 (Cruzipain [5]): 61 µM

SMILES: COc1cc2ncnc(Nc3ccc(F)c(Cl)c3)c2cc1OCCCN1CCOCC1 [GEFITINIB]
IC50 (Cruzipain [1]): 148 µM
Activity [9]: 160.1 nm
Activity [10]: 250 µM
IC50 (Cruzipain [5]): 88 µM

SMILES: Cc1ccc(NC(=O)c2ccc(CN3CCN(C)CC3)cc2)cc1Nc1nccc(-c2cccnc2)n1 [IMATINIB]
IC50 (Cruzipain [1]): 297 µM
Activity [11]: 118.4 nm
IC50 (Cruzipain [5]): 207 µM

SMILES: CCC(C)n1ncn(-c2ccc(N3CCN(c4ccc(OCC5COC(Cn6cncn6)(c6ccc(Cl)cc6Cl)O5)cc4)CC3)cc2)c1=O (configuration not stated) [ITRACONAZOLE]
Percent of drug in fraction [12]: 6.9%
IC50 (Cruzipain [1]): > 200 µM
Activity [13]: inactive
Activity [14]: Active
Activity [15]: 138.1 nm
Activity [4]: Active
Activity [16]: 64.5 nm
Activity [17]: Active
Activity [18]: Active
IC50 (Cruzipain [5]): 3 µM

SMILES: COC(=O)C1=C(C)NC(C)=C(C(=O)OCCN2CCN(C(c3ccccc3)c3ccccc3)CC2)C1c1cccc([N+](=O)[O-])c1 (configuration not stated) [MANIDIPINE 6300]
IC50 (Cruzipain [1]): > 100 µM
Activity [15]: 125.6 nm
IC50 (Cruzipain [5]): 6 µM

SMILES: Cc1cccc(CN2CCN(C(c3ccccc3)c3ccc(Cl)cc3)CC2)c1.Cl (configuration not stated) [MECLIZINE DIHCL]
IC50 (Cruzipain [1]): > 250 µM
Activity [19]: 133.3 nm
IC50 (Cruzipain [5]): 129 µM

SMILES: CC(C)=CCC/C(C)=C/CC/C(C)=C/CC/C(C)=C/CC1=C(C)C(=O)c2ccccc2C1=O [MENATETRENONE]
IC50 (Cruzipain [1]): > 200 µM
Activity [20]: 36.8 nm
Activity [4]: Active
Activity [19]: 72.5 nm
Activity [21]: 20 µM
IC50 (Cruzipain [5]): 18 µM
